Measured values from ChEMBL document CHEMBL1155724, “Novel cytotoxic annonaceous acetogenins from Annona muricata” (J Nat Prod, 2001).
Values after ≈ are worked out from the molar mass of the structure shown.

Legend:
[1] = Cytotoxicity against human HepG2(2.2.15) cells after 12 days by methylene blue colorimetric method; format: functional, cell-based; conditions: HepG2 2.2.15, 288 h
In short: (§1)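 Hep G2 and HBV-transfected Hep G2 (Hep 2,2,15) cells were grown in RPMI 1640 or DMEM with 10% FCS, 100 units/mL penicillin and 100 µg/mL streptomycin, at 37 °C in humidified 5% CO2. Viability was measured by methylene blue staining, read at 592 nm. IC50 is the concentration giving 50% lower absorbance than drug-free controls.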

HepG2 = assay: Cytotoxicity against human HepG2 cells after 12 days by methylene blue colorimetric method; format: functional, cell-based; conditions: HepG2, 288 h; in short: as §1

Compound	IC50 [1] [mg/L]	IC50 (HepG2) [mg/L]
CCCCCCCCCCCCC(O)C(O)CCC(O)C1CCC(CCCCCCC[C@@H](O)CC2=C[C@H](C)OC2=O)O1 (mixture of isomers) [MURICATETROCIN A/B]	0.00483	0.0495
CCCCCCCCCCCC[C@@H](O)[C@H]1CC[C@H]([C@H](O)CCCC[C@H](O)CCCCCCCC2=C[C@H](C)OC2=O)O1 [COROSSOLINE]	0.234 (≈ 0.403 µM)	0.353 (≈ 0.608 µM)
CCCCCCCCCCCC[C@@H](O)[C@H]1CC[C@@H]([C@@H](O)CCCCC(=O)CCCCCCCC2=C[C@H](C)OC2=O)O1 [COROSSOLONE]	0.284 (≈ 0.491 µM)	0.48 (≈ 0.829 µM)
COc1cccc2c1C(=O)c1c(O)c3c(c(O)c1C2=O)C[C@@](O)(C(=O)CO)C[C@@H]3O[C@H]1C[C@H](N)[C@H](O)[C@H](C)O1 [DOXORUBICIN]	0.45 (≈ 0.828 µM)	
CCCCCCCCCCCCCC[C@@H](O)[C@H]1CC[C@H]([C@H](O)CC[C@H](O)CCCCCCCC2=C[C@H](C)OC2=O)O1 [LONGIFOLICIN]	0.0049 (≈ 0.00844 µM)	0.000404 (≈ 0.000695 µM)
CCCCCC(O)C(O)CCCCCC[C@@H](O)[C@H]1CC[C@H](CCCCCCCCCC[C@@H](O)CC2=C[C@H](C)OC2=O)O1 (stereo partly specified) [MURICIN A]	0.00513 (≈ 0.00859 µM)	
CCCCCC(O)C(O)CCCCCC[C@H](O)[C@@H]1CC[C@H](CCCCCCCCCC[C@H](O)CC2=C[C@H](C)OC2=O)O1 (stereo partly specified) [MURICIN B]	0.00429 (≈ 0.00719 µM)	
CCCCCCCC(O)C(O)CC[C@H](O)[C@@H]1CC[C@H](CCCCCCCCCCCC[C@@H](O)CC2=C[C@H](C)OC2=O)O1 (stereo partly specified) [MURICIN C]	0.00387 (≈ 0.00648 µM)	
CCCCCCCC(O)C(O)CC[C@H](O)[C@@H]1CC[C@@H](CCCCCCCCCC[C@@H](O)CC2=C[C@H](C)OC2=O)O1 (stereo partly specified) [MURICIN D]	0.048 (≈ 0.0844 µM)	0.00066 (≈ 0.00116 µM)
CCCCC(O)C(O)C/C=C\CC[C@H](O)[C@@H]1CC[C@@H](CCCCCCCCCCCC[C@@H](O)CC2=C[C@H](C)OC2=O)O1 (stereo partly specified) [MURICIN F]	0.00386 (≈ 0.00649 µM)	0.0428 (≈ 0.0719 µM)
